Rows were chosen to be rich in hits. Some 1.9% of all compounds tested hit in one or more screens of this group.
RAD54 branch = blocks human RAD54 Holliday junction branch migration. hit rate 0.14% among 360,000. FAM/BHQ fluorescence. inhibition, % at 10.4 µM. Q92698;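 active means mean normalized replicate activity at least 40 and at least half of replicates scoring 40 or more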;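 further: inhibitors cause a drop in the FAM fluorescence signal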
Target sequence (Q92698 whole entry, looked up): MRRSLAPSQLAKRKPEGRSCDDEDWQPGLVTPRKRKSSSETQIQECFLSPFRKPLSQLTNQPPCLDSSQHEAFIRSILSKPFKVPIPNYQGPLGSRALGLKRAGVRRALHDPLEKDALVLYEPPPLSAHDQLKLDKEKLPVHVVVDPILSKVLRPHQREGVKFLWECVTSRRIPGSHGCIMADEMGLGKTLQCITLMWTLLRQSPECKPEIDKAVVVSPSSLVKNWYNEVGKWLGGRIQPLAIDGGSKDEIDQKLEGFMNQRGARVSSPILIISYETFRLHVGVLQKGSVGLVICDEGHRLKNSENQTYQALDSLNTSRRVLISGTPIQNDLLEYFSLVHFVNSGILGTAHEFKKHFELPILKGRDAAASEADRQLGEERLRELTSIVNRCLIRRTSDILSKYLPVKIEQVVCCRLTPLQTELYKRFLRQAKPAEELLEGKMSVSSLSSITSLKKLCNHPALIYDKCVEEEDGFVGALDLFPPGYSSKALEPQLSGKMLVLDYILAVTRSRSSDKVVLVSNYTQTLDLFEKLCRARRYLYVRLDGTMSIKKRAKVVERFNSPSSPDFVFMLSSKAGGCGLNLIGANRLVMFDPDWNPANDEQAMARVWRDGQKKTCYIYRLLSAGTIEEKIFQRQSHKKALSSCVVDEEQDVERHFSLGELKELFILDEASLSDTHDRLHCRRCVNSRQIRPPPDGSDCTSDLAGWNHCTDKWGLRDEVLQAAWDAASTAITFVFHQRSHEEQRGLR
rRNA inh HTS = inhibits bacterial ribosomal RNA function over humanized ribosomes | E. coli WT GFP vs humanized-ribosome RFP mutants, fluorescence, 24 h; active compounds read low; DMSO median 0, no signal -100 | GFP signal change (wild-type ribosome), % (no concentration beside the values) | hit rate 1.6% among 350,000 | AID 720706;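 active means significant combined selectivity score with lowered wild-type GFP, culture density cut under 30%, mutant RFP and density less affected; inactive means any of these conditions unmet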
Cneo AK release = Cryptococcus neoformans lysis via adenylate kinase release; C. neoformans lysis, adenylate kinase release luminescence, 4 h; normalised: neutral wells 0, clomiphene wells 100; lysis activity, % at 15 µM; hit rate 0.2% among 360,000; AID 651654;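 active means mean lysis activity across replicates of at least 80%, whatever share of replicates individually reach that level; inactive means mean lysis activity below 80%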
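Assay system: C. neoformans cells. Amount: yeast cell density of 5 × 10^6 cells/mL. Technique: AK luminescence. Buffer or medium: YPD. Times: static 4 h at 37 °C with compound, 1 h detection. Dosing: single-point compound dose. Read-out: lysis from increased AK signal.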
PglD inh = blocks C. jejuni PglD acetyltransferase activity. purified PglD enzyme, DTNB colorimetric CoA detection. inhibition, % at 12.5 µM. hit rate 0.098% among 360,000. AID 602405; in the data active means inhibition above about 16%, passing the limit was not always enough
RAD52 anneal inh = blocks human RAD52 DNA annealing; hit rate 0.46% among 360,000; recombinant RAD52 DNA annealing, FRET fluorescence; AID 651710; inhibition, % at 18.7 µM;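 active means every replicate showing at least 50% inhibition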
Each line names hits and unclear results; the compound was inactive in the other large screens.

COc1ccc(C#Cc2cnc3c(c2)C(=O)N([C@@H](C)CO)C[C@H](C)[C@@H](CN(C)C(=O)CN(C)C)O3)cc1	none
Cc1cccc(C2C3=C(Nc4[nH]n(-c5ccccc5)c(=O)c42)c2ccccc2C3=O)c1 (configuration not stated)	rRNA inh HTS -38 (no result: RAD54 branch, Cneo AK release, PglD inh)
COc1ccc(CN2CCNC(=O)C2CC(=O)NCCCC2CCCC2)c(C)c1C (configuration not stated)	rRNA inh HTS -26
C[C@H](CO)N1C[C@H](C)[C@@H](CN(C)Cc2ccccn2)Oc2ncc(Br)cc2C1=O	none
O=C(Nc1cc(Br)ccc1O)C1CC(c2c(F)cccc2Cl)=NO1 (configuration not stated)	rRNA inh HTS -36
COc1ccc(-c2cc(C(=O)N3CCCCCC3)c3ccccc3n2)c(OC)c1	rRNA inh HTS -33
O=C(Nc1ccccc1Cl)N1CCCN(c2nc(-c3ccccc3)ns2)CC1	none
COc1ccc(C(=O)COC(=O)c2ccccc2O)c(OC)c1	rRNA inh HTS -18
C[C@H](CO)N1C[C@H](C)[C@H](CN(C)S(C)(=O)=O)Oc2cc(C3=CCCC3)ccc2S1(=O)=O	none (no result: RAD54 branch, Cneo AK release, PglD inh, RAD52 anneal inh)
COCC(=O)Nc1ccc2c(c1)OC[C@@H](C)N(CC1CCCCC1)C[C@@H](C)[C@H](OC)CN(C)C2=O	none (no result: RAD54 branch, Cneo AK release, PglD inh, RAD52 anneal inh)
Nc1ccc(N2CCN(c3ccc(F)cc3)CC2)cc1	none (no result: RAD54 branch, Cneo AK release, PglD inh)
COc1ccc(S(=O)(=O)Nc2ccc3c(c2)C(=O)N([C@@H](C)CO)C[C@@H](C)[C@@H](CN(C)C(=O)NC2CCCCC2)OCCCC[C@H](C)O3)cc1	none
C[C@@H]1CN([C@@H](C)CO)C(=O)c2cc(NC(=O)Nc3cccc4ccccc34)ccc2O[C@@H](C)CCCCO[C@H]1CN(C)C(=O)Nc1cccc2ccccc12	none
COCC(=O)Nc1ccc2c(c1)C(=O)N(C)C[C@H](OC)[C@@H](C)CN(Cc1ccccc1)[C@@H](C)CO2	none
CC(C(=O)c1ccccc1)[n+]1cccc(Br)c1 (configuration not stated)	none
C[C@@H]1CN([C@@H](C)CO)C(=O)Cc2cc(NC(=O)CCN3CCOCC3)ccc2O[C@H]1CN(C)S(C)(=O)=O	none
CCCN(C)C[C@@H]1Oc2ncc(C#Cc3cccc(OC)c3)cc2C(=O)N([C@H](C)CO)C[C@@H]1C	RAD52 anneal inh 53 (no result: RAD54 branch, Cneo AK release, PglD inh)
Cc1cc(C(=O)N/N=C/c2ccc(-c3cccc([N+](=O)[O-])c3)o2)n[nH]1	none
CCC(=O)N1CC2(C1)CN(C(=O)CN1CCOCC1)[C@@H](CO)c1[nH]c3cc(OC)ccc3c12	none (no result: RAD54 branch, Cneo AK release, PglD inh, RAD52 anneal inh)
Cc1cc(/C=C2\C(=N)N3N=CSC3=NC2=O)c(C)n1Cc1ccccc1	rRNA inh HTS -33.4
Cc1noc(C)c1S(=O)(=O)Nc1ccc2c(c1)C(=O)N([C@@H](C)CO)C[C@H](C)[C@H](CN(C)S(=O)(=O)c1ccc(F)cc1)OCCCC[C@H](C)O2	RAD52 anneal inh 81
Cc1ccc(S(=O)(=O)NCC(=O)N/N=C/c2ccccc2O)cc1	rRNA inh HTS -31
CC(=O)Nc1cccc2c1O[C@@H](CN(C)S(C)(=O)=O)[C@H](C)CN(C)C2=O	none (no result: RAD54 branch, Cneo AK release, PglD inh, RAD52 anneal inh)
CO[C@@H]1CN(C)C(=O)c2ccc(NC(C)=O)cc2OC[C@@H](C)N(C(=O)c2ccccc2F)C[C@@H]1C	none (no result: RAD52 anneal inh)
C=CCOc1ccc(/C=C2\SC(=S)N(C(C(=O)O)c3ccccc3)C2=O)cc1 (configuration not stated)	rRNA inh HTS -41.5 (no result: RAD54 branch, Cneo AK release, PglD inh)
CN1CCN(C(=O)C[C@@H]2CC[C@H]3[C@@H](COC[C@@H](O)CN3C(=O)c3ccc(F)cc3)O2)CC1	none
O=C(CCS(=O)(=O)c1ccccc1)Nc1ncc([N+](=O)[O-])s1	rRNA inh HTS -22
CO[C@@H]1CN(C)C(=O)c2cc(NC(=O)Nc3ccc(Cl)cc3)ccc2OC[C@H](C)NC[C@H]1C	none
CCCNC(=O)N1[C@H](CNC(C)=O)[C@@H](c2ccccc2)[C@@H]1CO	none (no result: RAD52 anneal inh)
O=C(Cc1cccnc1)N1CC(=O)N2[C@H](C1)[C@@H](c1ccc(/C=C/c3ccccc3)cc1)[C@@H]2CO	none (no result: RAD54 branch, Cneo AK release, PglD inh)
NNC(=O)c1csc(Cc2c(Cl)sc3ccc(Cl)cc23)n1	rRNA inh HTS -31
COc1ccc2c3c(n(C)c2c1)[C@H](CO)N(C)CC31CCN(S(=O)(=O)c2cn(C)cn2)CC1	none (no result: RAD54 branch, Cneo AK release, PglD inh, RAD52 anneal inh)
Nc1ccc2nc(SCc3cccc(F)c3)sc2c1	rRNA inh HTS -31
COc1cccc(NC(=S)N2CCC(Cc3ccccc3)CC2)c1	Cneo AK release 116.6
S=C(NCc1ccccn1)NN=Cc1ccccn1	rRNA inh HTS -19 (no result: RAD54 branch, Cneo AK release, PglD inh)
CC(C)NC(=O)Nc1ccc2c(c1)C(=O)N([C@@H](C)CO)C[C@@H](C)[C@@H](CN(C)Cc1ccc(-c3ccccc3)cc1)O2	none
C[C@H](CO)N1C[C@H](C)[C@@H](CN(C)S(=O)(=O)c2ccccc2F)OCc2ccccc2-c2ccccc2C1=O	none (no result: RAD54 branch, Cneo AK release, PglD inh, RAD52 anneal inh)
Cc1ccc(Oc2ccc(S(=O)(=O)N3CCOCC3)cc2C(N)=O)cc1C	rRNA inh HTS -22.9
O=C(N/N=C/c1ccccn1)c1ccc(NC(=O)c2ccccc2Cl)cc1	rRNA inh HTS -21.0
CO[C@@H]1CN(C)C(=O)c2ccc(NC(=O)Nc3ccccc3)cc2OC[C@H](C)N(C(C)=O)C[C@H]1C	Cneo AK release 119
COC(=O)C1=C(C)N(Cc2ccccc2)C(=S)N[C@H]1c1cccc(F)c1	Cneo AK release 180
O=C(CCl)Nc1cccc(Oc2ccccc2)c1	rRNA inh HTS -25.6
C[C@H](CO)N1C[C@H](C)[C@H](CN(C)Cc2ccccc2F)Oc2cc(C3=CCCC3)ccc2S1(=O)=O	Cneo AK release 101
CCS(=O)(=O)N1CC2(C1)[C@@H](c1ccccc1)[C@@H](CO)N2C(=O)C1CCCC1	none (no result: RAD54 branch, Cneo AK release, PglD inh)
COc1ccc2c3c([nH]c2c1)[C@H](CO)N(C(=O)Nc1ccc(F)cc1)CC31CCN(CC2CC2)CC1	none (no result: RAD54 branch, Cneo AK release, PglD inh)
Cc1ccccc1C[n+]1cccc2ccccc21	none
O=C(NCC(c1ccco1)N1CCCC1)c1ccc(S(=O)(=O)Nc2ccc(F)cc2)cc1 (configuration not stated)	none
C[C@H](CO)N1C[C@H](C)[C@@H](CN(C)C(=O)C2CCC2)Oc2cc(-c3ccccc3)ccc2S1(=O)=O	none (no result: RAD54 branch, Cneo AK release, PglD inh, RAD52 anneal inh)
CCN1CCN(c2c(Cl)cccc2NC(=O)c2ccc([N+](=O)[O-])o2)CC1	rRNA inh HTS -17
C[C@@H]1CN([C@H](C)CO)C(=O)c2cccc(NC(=O)Nc3ccc(C(F)(F)F)cc3)c2O[C@@H]1CN(C)S(=O)(=O)c1ccc(F)cc1	none
COCCCNC(=S)N/N=C/c1ccc(OC)cc1	none
CC(C)(C)c1ccc(C(=O)N/C(=C\c2cccc([N+](=O)[O-])c2)C(=O)Nc2cccc(C(=O)O)c2)cc1	PglD inh 36
O=C(N/N=C/c1c[nH]c2ccccc12)C1CC1(c1ccccc1)c1ccccc1 (configuration not stated)	none (no result: rRNA inh HTS, RAD52 anneal inh)
Cc1cc(C)c(COCc2cc(/C=N/O)c(C)cc2C)cc1/C=N/O	rRNA inh HTS -36.2
O=S(=O)(N/N=C1/CC(c2ccccc2)Oc2ccccc21)c1ccccc1 (configuration not stated)	rRNA inh HTS -12.5 (no result: RAD54 branch, Cneo AK release, PglD inh)
Cc1c(C(=O)NCCSCc2cccc(C(F)(F)F)c2)cnn1-c1ccc(F)cc1	rRNA inh HTS -37
CN(CC(=O)NCc1ccccc1)Cc1ccc(Cl)cc1	none

Screens deposited in PubChem BioAssay by Broad Institute.
